In ChEMBL document CHEMBL1153644, “Synthesis and analgesic and anti-inflammatory activities 6-substituted-3(2H)-pyridazinone-2-acetyl-2-(p-substituted/nonsubstituted benzal)hydrazone derivatives” (Eur J Med Chem, 2009) one finds Activity and inhibition in vivo data, which are given here for eight molecules.

Series [1] concerns Mus musculus. Put plainly: Gastrointestinal toxicity in Swiss albino mouse assessed as ulcerogenic effect at 100 mg/kg, po. It counts as organism-based. Set-up: dose 100 mg/kg, route oral. The following applies: in vivo. The method in brief: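 Male Swiss albino mice (20–25 g), food withdrawn one day before with water allowed, at least six per group. Dosed orally as a suspension in distilled water with 0.5% CMC; controls got vehicle. Taken from the p-benzoquinone writhing test (i.p. 2.5% PBQ 60 min post-dose), then killed under deep ether anesthesia. Stomachs were opened along the great curvature and checked under a dissecting microscope for lesions or bleeding; scored as ulcerated/total animals.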

In series [2] the test system is Mus musculus. In words: Analgesic activity in Swiss albino mouse assessed as inhibition of para-benzoquinone-induced abdominal writhing response at 100 mg/kg, po administered 60 mins prior to para-benzoquinone challenge measured after 15 mins. Set-up: scale not given: the % may be the effect or the level left. It counts as functional, Abdomen. Summed up:
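Male Swiss albino mice (20–25 g) were fasted overnight with water allowed, at least 6 per group. Oral dosing used a 0.5% CMC suspension, and vehicle was given to controls. Then 0.1 ml/10 g of 2.5% (v/v) p-benzoquinone was injected i.p. Writhings were counted for 15 min, starting 5 min after injection. Inhibition is expressed as % of control, mean ± SEM, ANOVA/Student–Newman–Keuls.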
In general terms: An intraperitoneal irritant provokes the stretching counted in writhing tests.

Series [3] relates to Mus musculus. Put plainly: Antiinflammatory activity in Swiss albino mouse assessed as inhibition of carrageenan-induced paw edema at 10 mg/kg, po administered before 60 mins of carrageenan-challenge measured after 360 mins. In kind it is functional. Summed up: (§1)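 Fasted male Swiss albino mice (20–25 g), n≥6, were dosed orally in 0.5% CMC suspension, with vehicle for controls. Carrageenan (0.5 mg/25 μl in saline) was injected subplantar into the right hind paw and saline into the left. The right–left footpad thickness difference was measured by dial caliper every 90 min over 6 h. Inhibition was calculated versus control, mean ± SEM.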
In general terms: The carrageenan paw model is a standard test of acute inflammation.

Series [4] relates to Mus musculus. In words: Antiinflammatory activity in Swiss albino mouse assessed as inhibition of carrageenan-induced paw edema at 10 mg/kg, po administered before 60 mins of carrageenan-challenge measured after 90 mins. It counts as functional. Summed up: as §1
The test system of series [5] is Mus musculus. Put plainly: Antiinflammatory activity in Swiss albino mouse assessed as inhibition of carrageenan-induced paw edema at 10 mg/kg, po administered before 60 mins of carrageenan-challenge measured after 180 mins. It counts as functional. The method in brief: as §1
In series [6] the test system is Mus musculus. In words: Antiinflammatory activity in Swiss albino mouse assessed as inhibition of carrageenan-induced paw edema at 10 mg/kg, po administered before 60 mins of carrageenan-challenge measured after 270 mins. It counts as functional. Summed up:
as §1

Take `Cc1ccc(/C=N/NC(=O)Cn2nc(N3CCN(c4cccc(Cl)c4)CC3)ccc2=O)cc1`: in series [1], the Activity entry is listed as “Non-toxic”. On to `COc1ccc(/C=N/NC(=O)Cn2nc(N3CCN(c4ccc(Cl)cc4)CC3)ccc2=O)cc1`, for which, in series [1], the Activity entry is listed as “Non-toxic”.

Turning to `COc1ccc(/C=N/NC(=O)Cn2nc(N3CCN(c4ccccn4)CC3)ccc2=O)cc1`, the Activity entry in series [1] is on record as “Non-toxic”. Turning to `COc1ccc(/C=N/NC(=O)Cn2nc(N3CCN(c4cccc(Cl)c4)CC3)ccc2=O)cc1`, the Activity result in series [1] is “Non-toxic”. Regarding `Cc1ccc(/C=N/NC(=O)Cn2nc(N3CCN(c4ccccn4)CC3)ccc2=O)cc1`, the Activity entry in series [1] is “Non-toxic”. Turning to `Cc1ccc(/C=N/NC(=O)Cn2nc(N3CCN(c4ccc(Cl)cc4)CC3)ccc2=O)cc1`, the Activity result in series [1] is “Non-toxic”. In the case of `CC(=O)Oc1ccccc1C(=O)O` [ASPIRIN], the Activity in series [2] is 48.7%; in series [1] it was “Toxic”. With `COc1ccc2c(c1)c(CC(=O)O)c(C)n2C(=O)c1ccc(Cl)cc1` [INDOMETHACIN], the inhibition in vivo at 10 mg/kg in series [3] worked out at 40.4%; in series [4], 34.4%; in series [5], 32.8%; in series [6], 37.4%. In addition, the Activity result in series [1] was “Toxic”.

One may read the inhibition in vivo as how much of the control response was suppressed.
